Screens deposited in PubChem BioAssay by The Scripps Research Institute Molecular Screening Center.
SIAE inh: human SIAE inhibition, primary screen; SIAE FP-Rh probe binding, fluorescence polarization; inhibition, % at 9.66 µM; 0.69% of 370,000 active; Q9HAT2;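 active = inhibition above a cutoff: mean of compounds within the control limits plus 3 SD of those, cut at about 17% in these data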;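 also: 0% = plate median of compound wells and 100% = probe without SIAE protein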
Target sequence (Q9HAT2 whole entry, looked up): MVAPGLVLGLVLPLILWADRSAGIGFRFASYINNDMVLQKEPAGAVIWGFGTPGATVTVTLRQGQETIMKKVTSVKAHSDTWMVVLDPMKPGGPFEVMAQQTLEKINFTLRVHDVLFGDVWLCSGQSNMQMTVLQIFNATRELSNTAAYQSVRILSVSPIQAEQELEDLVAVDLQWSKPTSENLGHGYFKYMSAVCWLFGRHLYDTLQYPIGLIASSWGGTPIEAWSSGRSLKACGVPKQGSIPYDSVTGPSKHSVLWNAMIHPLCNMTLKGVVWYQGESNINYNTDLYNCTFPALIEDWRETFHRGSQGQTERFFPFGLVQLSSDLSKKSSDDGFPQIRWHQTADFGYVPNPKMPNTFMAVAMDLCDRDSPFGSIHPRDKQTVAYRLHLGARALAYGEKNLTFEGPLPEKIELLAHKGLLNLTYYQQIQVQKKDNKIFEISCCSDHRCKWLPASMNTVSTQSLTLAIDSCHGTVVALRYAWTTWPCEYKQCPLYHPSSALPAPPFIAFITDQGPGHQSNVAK
DDE Tn7 FP inh: DD(E)-Tn7 binding inhibition, primary FP screen. P02675. inhibition, % at 8.3 µM. 0.13% of 370,000 active. FP displacement of FITC-Tn7 peptide from fibrin DD(E); 0% = median of compound wells per plate;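 active = inhibition above the mean of compounds falling within the control limits plus 3 SD of them, cut at about 14% in these data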;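 also: 0% = plate median of compound wells and 100% = 10 µM Aha-Tn7 peptide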
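Test system – human fibrin DD(E) · Times – 10 min preincubation, 3 h with tracer, room temperature · Detection – fluorescence polarization of the labelled Tn7 tracer · Measure – percent inhibition normalized to high-control wells · Benchmarks – high control wells with 10 µM unlabelled Aha-Tn7 peptide (full inhibition) · Repeats – singlicate testing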
mABHD4 FP: inhibitors of mouse ABHD4 | Q8VD66 | purified mABHD4, FP-Rh probe fluorescence polarization | 0.54% of 370,000 active | inhibition, % at 8.92 µM;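 active = inhibition exceeding the mean over every tested compound plus 3 SD, cut at about 30% in these data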;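 also: 0% = plate median of compound wells and 100% = S159A mutant with DMSO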
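Assay system: wild-type mouse ABHD4 protein; compound: single nominal dose of 8.92 µM, 0.89% DMSO final; schedule: 45 min + 60 min at 25 °C; measured by: FP readout, ex 525 nm / em 598 nm; evaluation: % inhibition of FP-Rh probe binding versus controls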
HTRA1 inhibitor: HTRA1 (human) protease inhibition; Q92743; recombinant HTRA1, FP-rhodamine activity-based probe, fluorescence polarization; inhibition, % at 5.96 µM; 0.5% of 340,000 active; AID 504803; in the data active = inhibition above about 36%;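 also: 0% = enzyme with DMSO and 100% = wells lacking enzyme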
TCR-CD3 inh: blocks the human TCR-CD3 interaction; TAMRA-labeled TCR probe fluorescence, biochemical; inhibition, % at 9.4 µM; 0.37% of 360,000 active; AID 651800; in the data active = inhibition above about 19%;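 also: recombinant mutant TCR 2C K166C tagged with TAMRA read by polarization; 0% = receptor in buffer alone and 100% = receptor with positive control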
DDE Tn6 FP inh: disrupts Tn6 cyclic peptide binding to fibrin D-Dimer-E complex. P02675. 0.21% of 370,000 active. Fibrin DD(E) TRITC-Tn6 fluorescence polarization displacement. inhibition, % at 8.3 µM;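 active = inhibition above a per-campaign cutoff: mean of compounds within control limits plus 3 SD, cut at about 15% in these data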;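 also: 0% = median of all compound wells on the plate and 100% = blocking peptide control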
SIAE confirm: human SIAE inhibition, confirmation; AID 1117263; inhibition, % at 9.66 µM; shares compounds with SIAE inh; SIAE FP-Rh activity-based probe, fluorescence polarization; 13% of 2,300 active;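 active = mean inhibition of the replicates above the hit cutoff set in the primary screen, cut at about 17% in these data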;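 also: 0% = SIAE with DMSO and probe and 100% = probe without SIAE; inhibitors lower polarization as more probe stays unbound to SIAE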
* = called active by the depositor. An excerpt weighted towards active compounds, which were near 1.8% of everything screened.

Screening CCOC(=O)c1ccc(S(=O)(=O)NCC(c2ccc(N(C)C)cc2)c2c[nH]c3ccccc23)cc1 (stereo not drawn) returned SIAE inh 23*, DDE Tn7 FP inh -7, mABHD4 FP -23, HTRA1 inhibitor -8, TCR-CD3 inh 0, DDE Tn6 FP inh -3 and SIAE confirm 1.
Screening CCc1nnc(NC(=O)c2ccc(S(=O)(=O)N3CCc4ccccc4C3)cc2)s1 returned SIAE inh -1, DDE Tn7 FP inh 4, mABHD4 FP 3, HTRA1 inhibitor 2, TCR-CD3 inh 6 and DDE Tn6 FP inh -1.
Screening CNC(=O)COc1ccc(Cl)c2cccnc12 returned SIAE inh 4, DDE Tn7 FP inh 2, mABHD4 FP 5, HTRA1 inhibitor -1, TCR-CD3 inh 3 and DDE Tn6 FP inh -3.
`COc1ccc(S[C@]2(C(=O)N3CCCC3)CC(=O)N(S(=O)(=O)c3ccc(F)cc3)[C@@H]2c2ccc(OC)cc2)cc1` gave SIAE inh -5, DDE Tn7 FP inh 2, mABHD4 FP -1 and DDE Tn6 FP inh -8.
O=[N+]([O-])c1ccc(O)c(/C=N/Nc2nc3ccccc3[nH]2)c1 was read as SIAE inh 19*, DDE Tn7 FP inh 0, mABHD4 FP 29, HTRA1 inhibitor 12, TCR-CD3 inh 1, DDE Tn6 FP inh 1 and SIAE confirm 11.
Screening N#CC(C#N)=Cc1cc2ccccc2nc1N1CCOCC1 returned SIAE inh 0, DDE Tn7 FP inh -4, mABHD4 FP 0, HTRA1 inhibitor 5, TCR-CD3 inh -5 and DDE Tn6 FP inh -10.
CCc1nnc(NC(=O)CSc2nc3c([nH]c4ccccc43)c(=O)n2CCOC)s1 was read as SIAE inh 18*, DDE Tn7 FP inh 2, mABHD4 FP 11, HTRA1 inhibitor 2, TCR-CD3 inh -6, DDE Tn6 FP inh 0 and SIAE confirm -1.
Screening C/C(=N\NC(=O)Cc1csc(N2CCOCC2)n1)c1ccccc1 returned SIAE inh 21*, DDE Tn7 FP inh -3, mABHD4 FP 2, HTRA1 inhibitor -2, TCR-CD3 inh -12, DDE Tn6 FP inh -8 and SIAE confirm -1.
Screening CCN(CC)c1ccc(/C=N/NC(=O)c2cccc(S(=O)(=O)N3CCOCC3)c2)c(O)c1 returned SIAE inh 20*, DDE Tn7 FP inh -3, mABHD4 FP 15, HTRA1 inhibitor 21, TCR-CD3 inh -2, DDE Tn6 FP inh -1 and SIAE confirm 11.
`CN(C)/C=N/C(=S)Nc1cc(Cl)cc(Cl)c1` gave SIAE inh 17*, DDE Tn7 FP inh 3, mABHD4 FP 0, HTRA1 inhibitor -10, TCR-CD3 inh 7, DDE Tn6 FP inh -5 and SIAE confirm 1.
For Cc1ccc(Cn2nnc3c2-c2ccccc2S(=O)(=O)N(C2CC2)C3)cc1 the results were SIAE inh -3, DDE Tn7 FP inh 1, mABHD4 FP -2 and DDE Tn6 FP inh 6.
Screening COc1ccc(Nc2nc3ccc(OC)cc3s2)cc1 returned SIAE inh 3, DDE Tn7 FP inh -5, mABHD4 FP 10, HTRA1 inhibitor -2, TCR-CD3 inh -2 and DDE Tn6 FP inh -4.
For CCN1C(=O)[C@H]2[C@@H](c3ccc(C)cc3)N3C(=O)N(c4cccc(Cl)c4)C(=O)[C@@]3(C)[C@H]2C1=O the results were SIAE inh 23*, DDE Tn7 FP inh 7, mABHD4 FP 1, HTRA1 inhibitor -8, TCR-CD3 inh 7, DDE Tn6 FP inh 4 and SIAE confirm 4.
Cc1ccn2c(Nc3ccccc3C)c(-c3ccccn3)nc2c1 was read as SIAE inh 18*, DDE Tn7 FP inh -1, mABHD4 FP 7, HTRA1 inhibitor 10, TCR-CD3 inh -9, DDE Tn6 FP inh 2 and SIAE confirm 5.
For COc1ccccc1NC(=O)c1cc2cc(Br)ccc2cc1O the results were SIAE inh 43*, DDE Tn7 FP inh 2, mABHD4 FP 1, HTRA1 inhibitor 26, TCR-CD3 inh 8, DDE Tn6 FP inh -13 and SIAE confirm -3.
`COC(=O)c1ccc(S(=O)(=O)N2CCC(NC(=O)Cc3cccc(C)c3)CC2)cc1` gave SIAE inh 1, DDE Tn7 FP inh 4, mABHD4 FP 3 and DDE Tn6 FP inh -3.
Cc1ccc(-n2c(CNc3ccc(F)cc3)nnc2SCC(=O)O)cc1 was read as SIAE inh 20*, DDE Tn7 FP inh -1, mABHD4 FP 2, TCR-CD3 inh 4, DDE Tn6 FP inh -8 and SIAE confirm 4.
COC(=O)C1CN(Cc2ccc(C)cc2)CCS(=O)(=O)N1Cc1cn(Cc2ccccc2)nn1 (stereo not drawn) was read as SIAE inh 1, DDE Tn7 FP inh -5, mABHD4 FP 5 and DDE Tn6 FP inh 3.
For Cc1ccc(NC(=O)C2CCN(C(=O)c3ccccc3C)CC2)cc1 the results were SIAE inh 2, DDE Tn7 FP inh -3, mABHD4 FP 8, HTRA1 inhibitor 6, TCR-CD3 inh -5 and DDE Tn6 FP inh -2.
CN1C(=O)C[C@@](C#N)(C(=O)NCCc2ccccc2)[C@H]1c1ccccc1 was read as SIAE inh 4, DDE Tn7 FP inh -3, mABHD4 FP 1 and DDE Tn6 FP inh 5.
For CCOC(=O)c1c(C)[nH]c(C)c1S(=O)(=O)N1CCN(c2ccc(F)cc2)CC1 the results were SIAE inh 19*, DDE Tn7 FP inh -6, mABHD4 FP 1, HTRA1 inhibitor -4, TCR-CD3 inh -6, DDE Tn6 FP inh -5 and SIAE confirm 3.
`Cc1cccc(Cc2ncc(C(F)(F)F)cc2Cl)c1` gave SIAE inh 19*, DDE Tn7 FP inh 3, mABHD4 FP -1, HTRA1 inhibitor -2, TCR-CD3 inh 4, DDE Tn6 FP inh -1 and SIAE confirm 7.
`NC(=O)c1ncn([C@@H]2O[C@H](C(=O)N[C@H](Cc3ccccc3)C(=O)N3CCN(CC(=O)Nc4ccccn4)CC3)[C@@H](O)[C@H]2O)n1` gave SIAE inh 44*, DDE Tn7 FP inh 2, mABHD4 FP 5, TCR-CD3 inh 6, DDE Tn6 FP inh -12 and SIAE confirm 39*.
COc1cc(/C=N\Nc2nc(-c3ccc(C)cc3)c(NC(C)=O)s2)ccc1O was read as SIAE inh 22*, DDE Tn7 FP inh 2, mABHD4 FP 14, HTRA1 inhibitor 21, TCR-CD3 inh -4, DDE Tn6 FP inh 0 and SIAE confirm 33*.
Screening CC(C#N)(NC(=O)CN1CCN(S(=O)(=O)c2ccccc2C#N)CC1)C1CC1 (stereo not drawn) returned SIAE inh 20*, DDE Tn7 FP inh -2, mABHD4 FP -1, HTRA1 inhibitor 7, TCR-CD3 inh 1, DDE Tn6 FP inh 11 and SIAE confirm -1.
